NadD block = blocks S. aureus nicotinate mononucleotide adenylyltransferase; purified NadD enzyme, colorimetric absorbance read-out; actives 0.78% (n = 360,000); inhibition, % at 20 µM; AID 602399; in the data active means inhibition above about 26%
core dimer inh = blocks dimerization of HCV core protein | actives 0.33% (n = 300,000) | AID 1899 | TR-FRET GST/Flag-core106 dimerization, 1536-well | inhibition, % at 5 µM;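 active means inhibition above the mean of all tested compounds plus 3 SD, set per screening campaign, cut at about 45% in these data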
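System: GST-tagged and Flag-tagged HCV core protein residues 1-106 / Input: core106 proteins, GST 13.5 nM and Flag 17 nM / Buffer or medium: KF-containing HEPES buffer, pH 7.45, DTT, CHAPS, BSA / Probe or stimulus: Eu-anti-GST and XL665-anti-Flag labelled anti-tag antibodies / Schedule: 4 h, 22.5 °C incubation / Technique: TR-FRET 671 and 617 nm emission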
PP5 primary = inhibitors of human protein phosphatase 5 (PP5); actives 0.18% (n = 320,000); AID 1987; purified PP5c, OMFP substrate fluorescence; inhibition, % at 6.7 µM; P53041;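 active means inhibition above the campaign's mean inhibition across all tested compounds plus 3 SD, cut at about 9.5% in these data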;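 further: 0% = DMSO only and 100% = 100 µM cantharidin control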
Target sequence (P53041 whole entry, looked up): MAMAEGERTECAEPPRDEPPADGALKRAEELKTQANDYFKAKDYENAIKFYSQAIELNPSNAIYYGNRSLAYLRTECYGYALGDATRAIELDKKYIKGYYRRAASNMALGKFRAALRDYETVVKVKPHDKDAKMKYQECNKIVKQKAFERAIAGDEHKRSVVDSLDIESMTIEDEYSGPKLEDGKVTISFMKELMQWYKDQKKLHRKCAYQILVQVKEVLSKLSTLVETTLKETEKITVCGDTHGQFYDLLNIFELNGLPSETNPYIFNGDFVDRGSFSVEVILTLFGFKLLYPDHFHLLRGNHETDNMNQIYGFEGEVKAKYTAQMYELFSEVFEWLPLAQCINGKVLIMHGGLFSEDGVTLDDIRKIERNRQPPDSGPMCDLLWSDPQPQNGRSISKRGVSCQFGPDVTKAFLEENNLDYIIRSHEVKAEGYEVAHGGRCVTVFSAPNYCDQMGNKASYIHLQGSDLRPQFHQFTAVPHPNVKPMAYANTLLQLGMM
PP1 counter = counter-screen for PP5 inhibitors: inhibitors of human PP1-alpha | P62136 | purified PP1alpha, OMFP fluorescence | inhibition, % at 6.7 µM | actives 0.9% (n = 320,000) | AID 2235;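 active means inhibition above the mean inhibition of all tested compounds plus 3 SD, computed separately for each screening campaign, cut at about 15% in these data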
Myeloid diff MLP = promotes myeloid progenitor differentiation; ER-HoxA9 myeloid progenitors, lysozyme-GFP differentiation, flow cytometry; calls only at 10 µM; actives 1% (n = 360,000);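 active means normalized GFP-positive differentiation at or above the plate's own cutoff, the solvent-only control mean plus 3 SD; inconclusive means no clear call, values can overlap the other calls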;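 further: cells exposed to compound for four days before flow analysis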
Fh CTSL1 inh = cathepsin L1 inhibition, PFM18AAP counter-screen. recombinant F. hepatica cathepsin L1, Z-Leu-Arg-MCA fluorescence. actives 0.49% (n = 300,000). inhibition, % at 5.96 µM;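 active means inhibition above the mean of all tested compounds plus 3 SD, set per screening campaign, cut at about 17% in these data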;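 further: 0% = plate median of test compound wells and 100% = 1 µM Z-Phe-Ala-diazomethylketone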
PP5 inh confirm = PP5 (human) inhibition, confirmation | shares compounds with PP5 primary | Purified PP5, fluorogenic phosphatase substrate, fluorescence | inhibition, % at 6.7 µM | actives 22% (n = 460) | AID 2331; in the data active means inhibition above about 9.5%
PP1 counter 3x = inhibits human PP1 phosphatase in PP5 counter-screen. shares compounds with PP5 primary. PP1 enzyme, fluorescent phosphatase substrate. inhibition, % at 6.7 µM. actives 4% (n = 460). AID 2355; in the data active means inhibition above about 16%
An asterisk follows results filed as active; i = inactive; ? = inconclusive; · = no result given. A selection: hits, their analogues and other compounds. The true share with any hit is near 3.1%.

SMILES | NadD block | core dimer inh | PP5 primary | PP1 counter | Myeloid diff MLP | Fh CTSL1 inh | PP5 inh confirm | PP1 counter 3x
COCCN1C(=O)COc2ccccc2C1C(=O)NC1CCCCC1 (stereo not given) | 5 | · | · | · | i | · | · | ·
COC(=O)CCC(=O)OC1(C)C(=O)C=C2C=C(C3CC3)N(C3CCCC3)C=C2C1=O (stereo not given) | -7 | 3 | 12* | 3 | i | -1 | 32* | 7
CCOC(=O)c1csc(N/N=C2\CCCc3ccccc32)n1 | -3 | -8 | 3 | 3 | i | 6 | · | ·
COc1ccc(/C=N/Nc2cc(N3CCCC3)nc(N3CCCC3)n2)cc1 | 14 | 5 | 16* | 6 | i | 1 | 34* | 18*
CCCCOc1ccc(C(=O)Nc2ccc(N3CCN(C(C)=O)CC3)cc2)cc1 | 1 | -1 | 12* | -7 | i | -4 | -4 | -4
N#CC1=C(N)NC(SCc2ccccc2)=C(C#N)C12CCCCC2 | 16 | 11 | 12* | -3 | i | -2 | 1 | 3
CN=C1c2cc3c(Br)c(OC)ccc3n2CCN1C | -8 | 3 | 1 | -3 | i | 4 | · | ·
Cn1nnnc1NCc1cccc(Cl)c1Cl | 2 | -1 | 15* | 1 | i | 1 | -1 | -3
CCc1ccc(S(=O)(=O)/N=C2\C=C(Nc3cccc(C(=O)O)c3)C(=O)c3ccccc32)cc1 | 19 | 2 | 11* | 13 | · | 51* | 42* | 12
Cc1ccc(Cl)cc1NC1=C/C(=N\S(=O)(=O)c2cccs2)c2ccccc2C1=O | 6 | 22 | 11* | 2 | ? | 60* | 42* | 11
C/C(=N/Nc1ccc([N+](=O)[O-])cc1)c1ccc(C)cc1C | -8 | 3 | 8 | 2 | i | 4 | · | ·
O=C(Nc1nccs1)c1cc2sccc2n1Cc1ccc(F)cc1 | 15 | 15 | 10* | -1 | i | -1 | -6 | -1
Cc1cccc(C)c1NC(=O)C(C)NCc1cccs1 (stereo not given) | 12 | · | · | · | i | · | · | ·
CC(C)(C)OC(=O)NCCCCCNC(=O)c1[nH]cnc1C(=O)N[C@@H](CCCCNC(=O)OC(C)(C)C)C(=O)OC(C)(C)C | 5 | -3 | 13* | 6 | ? | 7 | 5 | 6
OCC[C@H]1C[C@H](O)[C@@H](O)[C@@]2(Cc3ccccc3O2)O1 | 1 | -8 | 2 | 3 | i | 0 | · | ·
CCc1nc2c(OCCc3cccc(OC)c3)cccn2c1N(C)C(=O)c1ccc(OC)cc1 | 2 | · | · | · | i | · | · | ·
CCCCN1C[C@H](C)[C@@H](CC(=O)NCc2ccccc2)C1=O | -5 | 7 | 0 | 0 | i | 0 | · | ·
CCn1nnc(-c2ccccc2NS(=O)(=O)c2ccc(S(=O)(=O)N(C)C3CCCCC3)cc2)n1 | -3 | 4 | 12* | 1 | i | -1 | -3 | -1
CC(C)CCNC(=O)NC(=O)COc1ncnc2sccc12 | -4 | 8 | 2 | -7 | i | -5 | · | ·
CCOc1ccccc1NC(=O)C1C2C=CC(O2)C1C(=O)O (stereo not given) | 3 | 0 | 30* | 3 | i | -5 | 2 | 11
COc1ccc(N2C(=O)CC(NNc3nc4ccccc4s3)C2=O)cc1 (stereo not given) | -4 | 2 | 12* | -2 | i | 1 | 0 | 0
Cc1ccc(C2=NN(C(=S)Nc3ccccc3)C(c3ccco3)C2)cc1 (stereo not given) | 16 | -7 | 0 | -1 | i | 1 | · | ·
Nc1ccc(-n2nc3ccccc3n2)cc1 | -4 | 0 | 2 | 0 | i | 5 | · | ·
O=C(O)CCCN1C(=O)C2C3CCC(O3)C2C1=O (stereo not given) | -8 | -10 | 17* | 5 | i | 2 | 7 | 4
O=S(=O)(c1ccccc1F)N1CCN(c2nc(-c3cccnc3)nc3ccccc23)CC1 | 5 | · | 3 | 7 | i | · | · | ·
CCOc1ccc(S(=O)(=O)NC(C)(C)C)cc1-c1nc2c(C(C)(C)C)nn(C)c2c(=O)[nH]1 | 5 | 9 | 10* | 7 | · | 12 | 3 | 4
CC(C)(C)OC(=O)NCCCC[C@H](NC(=O)c1nc[nH]c1C(=O)NC1CCN(C(=O)OC(C)(C)C)CC1)C(=O)OC(C)(C)C | 11 | -1 | 11* | 10 | i | 7 | 9 | 10
Cc1cc(C)c2nc(C)cc(Nc3ccc(C(=O)N4CCOCC4)cc3)c2c1 | -5 | -1 | 11* | 1 | i | 9 | -4 | -4

Compound activity (PubChem BioAssay)
